Columns and labels:
Type in all cases: functional
Conditions in all cases: read-out: Activity
[1] = test system: LOX IMVI; test: Growth inhibition of human LOX IMVI cells assessed as cell growth at 10 uM incubated for 48 hrs by sulforhodamine B assay relative to control
Procedure, shortened: (§1)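 Submitted to the NCI Developmental Therapeutics Program for the NCI60 human tumour cell line panel. First screen at a single 10 µM concentration. Read-out is growth relative to untreated control cells set at 100%.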

[2] = test system: ACHN; test: Growth inhibition of human ACHN cells assessed as cell growth at 10 uM incubated for 48 hrs by sulforhodamine B assay relative to control
Procedure, shortened: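 NCI Developmental Therapeutics Program NCI60 human tumour cell line panel, one-dose primary screen with every compound at 10 µM. Growth is expressed as % of untreated control cells (100%).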

[3] = test system: 786-0; test: Growth inhibition of human 786-0 cells assessed as cell growth at 10 uM incubated for 48 hrs by sulforhodamine B assay relative to control
Procedure, shortened: (§2)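 NCI Developmental Therapeutics Program NCI60 panel. Compounds that were active in the 10 µM one-dose screen went on to dose–response testing. Growth at each concentration is expressed relative to untreated control (100%). GI50 (concentration giving 50% of maximal inhibition of proliferation) and TGI (concentration giving total growth inhibition) were derived from the curves.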

[4] = test system: NCI-H460; test: Growth inhibition of human NCI-H460 cells assessed as cell growth at 10 uM incubated for 48 hrs by sulforhodamine B assay relative to control; procedure, shortened: as §1
[5] = test system: T47D; test: Growth inhibition of human T47D cells assessed as cell growth at 10 uM incubated for 48 hrs by sulforhodamine B assay relative to control
Procedure, shortened: (§3)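 Run by the NCI Developmental Therapeutics Program as part of its 60-line human tumour panel. Each compound tested at a single 10 µM dose. Growth expressed as % relative to untreated control cells (100%).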

[6] = test system: HCT-116; test: Growth inhibition of human HCT-116 cells assessed as cell growth at 10 uM incubated for 48 hrs by sulforhodamine B assay relative to control; procedure, shortened: as §1
[7] = test system: SK-MEL-28; test: Growth inhibition of human SK-MEL-28 cells assessed as cell growth at 10 uM incubated for 48 hrs by sulforhodamine B assay relative to control; procedure, shortened: as §3
[8] = test system: SN12C; test: Growth inhibition of human SN12C cells assessed as cell growth at 10 uM incubated for 48 hrs by sulforhodamine B assay relative to control; procedure, shortened: as §3
[9] = test system: OVCAR-4; test: Growth inhibition of human OVCAR-4 cells assessed as cell growth at 10 uM incubated for 48 hrs by sulforhodamine B assay relative to control; procedure, shortened: as §3
[10] = test system: KM12; test: Growth inhibition of human KM12 cells assessed as cell growth at 10 uM incubated for 48 hrs by sulforhodamine B assay relative to control; procedure, shortened: as §1
[11] = test system: MDA-MB-468; test: Growth inhibition of human MDA-MB-468 cells assessed as cell growth at 10 uM incubated for 48 hrs by sulforhodamine B assay relative to control; procedure, shortened: as §1
[12] = test system: NCI-H322M; test: Growth inhibition of human NCI-H322M cells assessed as cell growth at 10 uM incubated for 48 hrs by sulforhodamine B assay relative to control; procedure, shortened: as §1
[13] = test system: OVCAR-5; test: Growth inhibition of human OVCAR-5 cells assessed as cell growth at 10 uM incubated for 48 hrs by sulforhodamine B assay relative to control; procedure, shortened: as §3
[14] = test system: MCF7; test: Growth inhibition of human MCF7 cells assessed as cell growth at 10 uM incubated for 48 hrs by sulforhodamine B assay relative to control; procedure, shortened: as §1
[15] = test system: UO-31; test: Growth inhibition of human UO-31 cells assessed as cell growth at 10 uM incubated for 48 hrs by sulforhodamine B assay relative to control; procedure, shortened: as §3
[16] = test system: MDA-MB-435; test: Growth inhibition of human MDA-MB-435 cells assessed as cell growth at 10 uM incubated for 48 hrs by sulforhodamine B assay relative to control; procedure, shortened: as §1
[17] = test system: OVCAR-3; test: Growth inhibition of human OVCAR-3 cells assessed as cell growth at 10 uM incubated for 48 hrs by sulforhodamine B assay relative to control; procedure, shortened: as §3
[18] = test system: RXF 393; test: Growth inhibition of human RXF 393 cells assessed as cell growth at 10 uM incubated for 48 hrs by sulforhodamine B assay relative to control; procedure, shortened: as §3
[19] = test system: SF-295; test: Growth inhibition of human SF-295 cells assessed as cell growth at 10 uM incubated for 48 hrs by sulforhodamine B assay relative to control; procedure, shortened: as §3
[20] = test system: RPMI-8226; test: Growth inhibition of human RPMI-8226 cells assessed as cell growth at 10 uM incubated for 48 hrs by sulforhodamine B assay relative to control; procedure, shortened: as §3
[21] = test system: NCI-H226; test: Growth inhibition of human NCI-H226 cells assessed as cell growth at 10 uM incubated for 48 hrs by sulforhodamine B assay relative to control; procedure, shortened: as §1
[22] = test system: NCI/ADR-RES; test: Growth inhibition of human NCI/ADR-RES cells assessed as cell growth at 10 uM incubated for 48 hrs by sulforhodamine B assay relative to control; procedure, shortened: as §1
[23] = test system: SF-539; test: Growth inhibition of human SF-539 cells assessed as cell growth at 10 uM incubated for 48 hrs by sulforhodamine B assay relative to control; procedure, shortened: as §3
[24] = test system: SR; test: Growth inhibition of human SR cells assessed as cell growth at 10 uM incubated for 48 hrs by sulforhodamine B assay relative to control; procedure, shortened: as §3
[25] = test system: DU-145; test: Growth inhibition of human DU-145 cells assessed as cell growth at 10 uM incubated for 48 hrs by sulforhodamine B assay relative to control; procedure, shortened: as §2
[26] = test system: HCC 2998; test: Growth inhibition of human HCC 2998 cells assessed as cell growth at 10 uM incubated for 48 hrs by sulforhodamine B assay relative to control; procedure, shortened: as §2
[27] = test system: MOLT-4; test: Growth inhibition of human MOLT-4 cells assessed as cell growth at 10 uM incubated for 48 hrs by sulforhodamine B assay relative to control; procedure, shortened: as §1
[28] = test system: HL-60(TB); test: Growth inhibition of human HL-60(TB) cells assessed as cell growth at 10 uM incubated for 48 hrs by sulforhodamine B assay relative to control
Procedure, shortened: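 Screened by the NCI Developmental Therapeutics Program on its panel of 60 human tumour cell lines. Compounds were first tested at a single 10 µM dose, and compounds active there went to dose-response curves. Growth is expressed relative to untreated control (100%). GI50 (50% of maximal proliferation inhibition) and TGI (total growth inhibition) were derived from the dose-response data.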

[29] = test system: Malme-3M; test: Growth inhibition of human Malme-3M cells assessed as cell growth at 10 uM incubated for 48 hrs by sulforhodamine B assay relative to control; procedure, shortened: as §1
[30] = test system: SK-MEL-5; test: Growth inhibition of human SK-MEL-5 cells assessed as cell growth at 10 uM incubated for 48 hrs by sulforhodamine B assay relative to control; procedure, shortened: as §3
[31] = test system: Hs-578T; test: Growth inhibition of human Hs-578T cells assessed as cell growth at 10 uM incubated for 48 hrs by sulforhodamine B assay relative to control; procedure, shortened: as §1
[32] = test system: SW-620; test: Growth inhibition of human SW-620 cells assessed as cell growth at 10 uM incubated for 48 hrs by sulforhodamine B assay relative to control; procedure, shortened: as §3
[33] = test system: PC-3; test: Growth inhibition of human PC-3 cells assessed as cell growth at 10 uM incubated for 48 hrs by sulforhodamine B assay relative to control; procedure, shortened: as §3

SMILES | growth at 10 µM [1] | growth at 10 µM [2] | growth at 10 µM [3] | growth at 10 µM [4] | growth at 10 µM [5] | growth at 10 µM [6] | growth at 10 µM [7] | growth at 10 µM [8] | growth at 10 µM [9] | growth at 10 µM [10] | growth at 10 µM [11] | growth at 10 µM [12] | growth at 10 µM [13] | growth at 10 µM [14] | growth at 10 µM [15] | growth at 10 µM [16] | growth at 10 µM [17] | growth at 10 µM [19] | growth at 10 µM [20] | growth at 10 µM [21] | other results
CCc1ccccc1NC(=O)c1sc2nc3c(cc2c1N)C(=O)CCC3 | 42.6% | 38% | 35.1% | 6.42% | 22% | 24% | 43.7% | 40% | 41% | 21% | 14% | 46.3% | 22% | 8.32% | 44.5% | -56.6% | -12.7% | -3.21% | -1% | 64% | growth at 10 µM [18]: -4%; growth at 10 µM [22]: 5%; growth at 10 µM [23]: -17%; growth at 10 µM [24]: 9.38%; growth at 10 µM [25]: 2.55%; growth at 10 µM [26]: 20%; growth at 10 µM [27]: 24.4%; growth at 10 µM [28]: -10.3%; growth at 10 µM [29]: 60.8%; growth at 10 µM [30]: 17%; growth at 10 µM [31]: 22.6%; growth at 10 µM [32]: 24%
CC1(C)CCc2cc(-c3ccn(S(=O)(=O)c4ccc(C(C)(C)C)cc4)n3)ccc2O1 | 96.5% | 87.8% | 79.9% | 82.9% | 84.9% | 73.1% | 92.8% | 87.7% | 63.2% | 90.5% | 52.5% | 95.6% | 99.6% | 95.7% | 84.8% | 93% | 91.8% | 82.6% | 65.1% | 70.5% | growth at 10 µM [33]: 72.9%; growth at 10 µM [22]: 82.5%; growth at 10 µM [23]: 91.2%; growth at 10 µM [24]: 77.8%; growth at 10 µM [25]: 70%; growth at 10 µM [26]: 98%; growth at 10 µM [27]: 98.5%; growth at 10 µM [28]: 111%; growth at 10 µM [29]: 105%; growth at 10 µM [30]: 78%; growth at 10 µM [31]: 97.8%; growth at 10 µM [32]: 89.7%

— ChEMBL document CHEMBL4715736, “Identification of anticancer agents based on the thieno[2,3-b]pyridine and 1H-pyrazole molecular scaffolds” (2016)
